Experimental findings from ChEMBL document CHEMBL1629572 (Antimicrob Agents Chemother, 2009) are described below.

Experiment [1] deals with T1, Neuraminidase (Influenza A virus, UniProt B4URF0). As to the kind of experiment: Inhibition of Influenza A virus (A/Yamagata/1/2002(H3N2)) neuraminidase after 30 mins by fluorescence analysis.
Experiment [2] concerns the target T1, Neuraminidase. As to the kind of experiment: Inhibition of Influenza A virus (A/seal/Massachusetts/1/1980(H7N7)) neuraminidase after 30 mins by fluorescence analysis.
In experiment [3] the target is T1, Neuraminidase. As to the kind of experiment: Inhibition of Influenza A virus (A/turkey/Ontario/6,118/1968(H8N4)) neuraminidase after 30 mins by fluorescence analysis.
Experiment [4] deals with T1, Neuraminidase. As to the kind of experiment: Inhibition of Influenza A virus (A/Shiga/1/2002(H1N1)) neuraminidase after 30 mins by fluorescence analysis.
A short description of experiment [5]: Inhibition of Influenza B virus (B/Yamagata/85/2004(Yamagata)) neuraminidase after 30 mins by fluorescence analysis. The essentials: (§1)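 Virus NA source was mixed with compound in 32.5 mM MES-NaOH pH 6.5 with 4 mM CaCl2 and preincubated 10 min at room temperature. Reaction ran 30 min at room temperature with 100 μM (final) 4-MU-NANA. Fluorescence was read at ex 360/em 460 nm, in triplicate. IC50 came from linear regression of residual activity against log concentration, using concentrations giving 10–90% residual activity.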

In experiment [6] the target is T1, Neuraminidase. As to the kind of experiment: Inhibition of Influenza A virus (A/New Caledonia/20/1999(H1N1)) neuraminidase after 30 mins by fluorescence analysis.
Experiment [7] addresses T1, Neuraminidase. As to the kind of experiment: Inhibition of Influenza A virus (A/duck/Alberta/60/1976(H12N5)) neuraminidase after 30 mins by fluorescence analysis.
The nature of experiment [8]: Inhibition of Influenza B virus (B/Shanghai/361/2002(Yamagata)) neuraminidase after 30 mins by fluorescence analysis. In outline:
as §1

Experiment [9] in a line: Inhibition of Influenza B virus (B/Tokushima/1/2005(Yamagata)) neuraminidase after 30 mins by fluorescence analysis. In outline:
as §1

The target of experiment [10] is T1, Neuraminidase. As to the kind of experiment: Inhibition of Influenza A virus (A/Aichi/2/1968(H3N2)) neuraminidase after 30 mins by fluorescence analysis.
Experiment [11] is described as follows: Inhibition of Influenza B virus (B/Tokushima/1/2003(Victoria)) neuraminidase after 30 mins by fluorescence analysis. The essentials:
as §1

Experiment [12] can be described thus: Inhibition of Influenza B virus (B/Shiga/17/2002(Victoria)) neuraminidase after 30 mins by fluorescence analysis. The essentials:
as §1

Experiment [13] is described as follows: Inhibition of Influenza B virus (B/Shizuoka/58/2004(Yamagata)) neuraminidase after 30 mins by fluorescence analysis. The essentials: as §1
The nature of experiment [14]: Inhibition of Influenza B virus (B/Yamagata/1/2005(Yamagata)) neuraminidase after 30 mins by fluorescence analysis. The essentials:
as §1

Experiment [15] concerns the target T1, Neuraminidase. As to the kind of experiment: Inhibition of Influenza A virus (A/Hiroshima/52/2005(H3N2)) neuraminidase after 30 mins by fluorescence analysis.
Experiment [16] concerns the target T1, Neuraminidase. As to the kind of experiment: Inhibition of Influenza A virus (A/Aichi/169/2005(H1N1)) neuraminidase after 30 mins by fluorescence analysis.
The target in experiment [17] is T1, Neuraminidase. As to the kind of experiment: Inhibition of Influenza A virus (A/Saitama/78/2003(H1N1)) neuraminidase after 30 mins by fluorescence analysis.
Experiment [18] has as its target T1, Neuraminidase. As to the kind of experiment: Inhibition of Influenza A virus (A/Yamagata/57/2002(H1N1)) neuraminidase after 30 mins by fluorescence analysis.

T1 sequence (B4URF0 whole entry): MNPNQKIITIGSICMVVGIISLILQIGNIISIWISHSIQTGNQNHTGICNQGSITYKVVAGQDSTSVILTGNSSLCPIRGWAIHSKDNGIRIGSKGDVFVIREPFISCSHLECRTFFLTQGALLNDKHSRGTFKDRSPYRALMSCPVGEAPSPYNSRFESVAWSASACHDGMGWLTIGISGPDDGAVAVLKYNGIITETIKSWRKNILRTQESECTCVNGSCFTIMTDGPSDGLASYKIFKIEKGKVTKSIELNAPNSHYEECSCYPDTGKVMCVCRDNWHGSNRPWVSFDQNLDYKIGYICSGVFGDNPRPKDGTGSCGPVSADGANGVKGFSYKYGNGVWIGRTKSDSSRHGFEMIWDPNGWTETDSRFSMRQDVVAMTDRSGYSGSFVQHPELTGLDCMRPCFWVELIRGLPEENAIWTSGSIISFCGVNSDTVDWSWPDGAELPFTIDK

As to `CCCCCCCC(=O)OC[C@@H](O)[C@@H](OC)[C@@H]1OC(C(=O)O)=C[C@H](NC(=N)N)[C@H]1NC(C)=O` [LANINAMIVIR OCTANOATE], the IC50 on Neuraminidase [1] was 0.0566 µM; at Neuraminidase [2] it was 0.142 µM; against Neuraminidase [3], 0.42 µM; against Neuraminidase [4], 0.733 µM; in [5] it was 7.19 µM; against Neuraminidase [6], 0.666 µM. Besides, the IC50 against Neuraminidase [7] was found to be 1.14 µM; in [8], 6.66 µM; in experiment [9] it was 3.71 µM; on Neuraminidase [10] it was 0.164 µM; in [11], 13.8 µM; in experiment [12], 7.68 µM. The IC50 came out at 7.53 µM in experiment [13]; 3.63 µM in experiment [14]; 0.0691 µM on Neuraminidase [15]; 0.664 µM at Neuraminidase [16]; 0.94 µM against Neuraminidase [17]; 1.17 µM at Neuraminidase [18].
